Key:
Spleen [1] = experiment: Biodistribution in ICR mouse spleen at 1 uCi, iv after 240 mins postinjection; type: ADME, organism-based; details: in vivo, 4 h
Summary of the method: (§1)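 Female ICR mice (18–22 g, n = 5) received HPLC-purified radiotracer by tail vein (0.1 mL). They were killed by cervical fracture at the stated times. Blood and organs were removed, weighed and gamma-counted. Uptake expressed as percent injected dose per gram of tissue (%ID/g), given as mean with SD.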

Lung [2] = experiment: Biodistribution in ICR mouse lung at 1 uCi, iv after 240 mins postinjection; type: ADME, organism-based; details: in vivo, 4 h; summary of the method: as §1
Thyroid gland [3] = experiment: Biodistribution in ICR mouse thyroid at 1 uCi, iv after 240 mins postinjection; type: ADME, organism-based; details: in vivo, 4 h
Summary of the method: (§2)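 Female ICR mice (18–22 g, n = 5) received HPLC-purified radioiodinated tracer by tail vein (0.1 mL, 1 µCi). They were killed by cervical fracture at 15, 30, 60, 120 or 240 min post-injection. Blood and organs were removed, weighed and gamma-counted. Uptake is expressed as %ID/g, mean ± SD, n = 4–5.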

Muscle tissue = experiment: Biodistribution in ICR mouse muscle at 1 uCi, iv after 240 mins postinjection; type: ADME, organism-based; details: in vivo, 4 h; summary of the method: as §1
Spleen [4] = experiment: Biodistribution in ICR mouse spleen at 1 uCi, iv after 60 mins postinjection; type: ADME, organism-based; details: in vivo, 1 h; summary of the method: as §1
Brain [5] = experiment: Biodistribution in ICR mouse brain at 1 uCi, iv after 240 mins postinjection; type: ADME, organism-based; details: in vivo, 4 h; summary of the method: as §1
Heart [6] = experiment: Biodistribution in ICR mouse heart at 1 uCi, iv after 60 mins postinjection; type: ADME, organism-based; details: in vivo, 1 h; summary of the method: as §1
Brain [7] = experiment: Biodistribution in ICR mouse brain at 1 uCi, iv after 120 mins postinjection; type: ADME, organism-based; details: in vivo, 2 h; summary of the method: as §1
Spleen [8] = experiment: Biodistribution in ICR mouse spleen at 1 uCi, iv after 30 mins postinjection; type: ADME, organism-based; details: in vivo, 0.5 h; summary of the method: as §1
Thyroid gland [9] = experiment: Biodistribution in ICR mouse thyroid at 1 uCi, iv after 15 mins postinjection; type: ADME, organism-based; details: in vivo, 0.25 h; summary of the method: as §2
Mus musculus [10] = experiment: Biodistribution in ICR mouse small intestine at 1 uCi, iv after 240 mins postinjection; type: ADME, organism-based; details: in vivo, 4 h; summary of the method: as §1
Heart [11] = experiment: Biodistribution in ICR mouse heart at 1 uCi, iv after 120 mins postinjection; type: ADME, organism-based; details: in vivo, 2 h; summary of the method: as §1
Kidney [12] = experiment: Biodistribution in ICR mouse kidney at 1 uCi, iv after 30 mins postinjection; type: ADME, organism-based; details: in vivo, 0.5 h; summary of the method: as §1
Blood [13] = experiment: Biodistribution in ICR mouse blood at 1 uCi, iv after 30 mins postinjection; type: ADME, organism-based; details: in vivo, 0.5 h; summary of the method: as §1
Lung [14] = experiment: Biodistribution in ICR mouse lung at 1 uCi, iv after 15 mins postinjection; type: ADME, organism-based; details: in vivo, 0.25 h; summary of the method: as §1
Lung [15] = experiment: Biodistribution in ICR mouse lung at 1 uCi, iv after 30 mins postinjection; type: ADME, organism-based; details: in vivo, 0.5 h; summary of the method: as §1
Liver = experiment: Biodistribution in ICR mouse liver at 1 uCi, iv after 15 mins postinjection; type: ADME, organism-based; details: in vivo, 0.25 h; summary of the method: as §1
Blood [16] = experiment: Biodistribution in ICR mouse blood at 1 uCi, iv after 240 mins postinjection; type: ADME, organism-based; details: in vivo, 4 h; summary of the method: as §1
Mus musculus [17] = experiment: Biodistribution in ICR mouse small intestine at 1 uCi, iv after 30 mins postinjection; type: ADME, organism-based; details: in vivo, 0.5 h; summary of the method: as §1
Heart [18] = experiment: Biodistribution in ICR mouse heart at 1 uCi, iv after 240 mins postinjection; type: ADME, organism-based; details: in vivo, 4 h; summary of the method: as §1
Kidney [19] = experiment: Biodistribution in ICR mouse kidney at 1 uCi, iv after 120 mins postinjection; type: ADME, organism-based; details: in vivo, 2 h; summary of the method: as §1
Stomach [20] = experiment: Biodistribution in ICR mouse stomach at 1 uCi, iv measured per organ after 240 mins postinjection; type: ADME, organism-based; details: in vivo, 4 h
Stomach [21] = experiment: Biodistribution in ICR mouse stomach at 1 uCi, iv measured per organ after 60 mins postinjection; type: ADME, organism-based; details: in vivo, 1 h; summary of the method: as §2
Brain [22] = experiment: Biodistribution in ICR mouse brain at 1 uCi, iv after 15 mins postinjection; type: ADME, organism-based; details: in vivo, 0.25 h; summary of the method: as §1
Mus musculus [23] = experiment: Biodistribution in ICR mouse small intestine at 1 uCi, iv after 60 mins postinjection; type: ADME, organism-based; details: in vivo, 1 h; summary of the method: as §1
Lung [24] = experiment: Biodistribution in ICR mouse lung at 1 uCi, iv after 60 mins postinjection; type: ADME, organism-based; details: in vivo, 1 h; summary of the method: as §1
[25] = 1-Octanol-sodium phosphate buffer distribution coefficient, log D of the compound at pH 7.4; type: physicochemical
Summary of the method: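 Shake-flask partition of HPLC-purified radiotracer between 1-octanol and 0.05 mol/L sodium phosphate buffer pH 7.4, phases mutually pre-saturated (3 mL each). […] Octanol layer re-distributed until values were consistent. Triplicate, repeated three times.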

Kidney [26] = experiment: Biodistribution in ICR mouse kidney at 1 uCi, iv after 15 mins postinjection; type: ADME, organism-based; details: in vivo, 0.25 h; summary of the method: as §1

Compound: [125I]c1ccc(CN2CCN(Cc3ccc4c(c3)OCO4)CC2)cc1
- Drug uptake (Spleen [1]): 2.83 % ID/g
- Drug uptake (Lung [2]): 2.69 % ID/g
- Drug uptake (Thyroid gland [3]): 1.22 % ID/g
- Drug uptake (Muscle tissue): 0.72 % ID/g
- Drug uptake (Spleen [4]): 5.7 % ID/g
- Drug uptake (Brain [5]): 2.09 % ID/g
- Drug uptake (Heart [6]): 1.71 % ID/g
- Drug uptake (Brain [7]): 3.75 % ID/g
- Drug uptake (Spleen [8]): 6.53 % ID/g
- Drug uptake (Thyroid gland [9]): 6.55 % ID/g
- Drug uptake (Mus musculus [10]): 10.95 % ID/g
- Drug uptake (Heart [11]): 1.24 % ID/g
- Drug uptake (Kidney [12]): 9.65 % ID/g
- Drug uptake (Blood [13]): 0.88 % ID/g
- Drug uptake (Lung [14]): 12.49 % ID/g
- Drug uptake (Lung [15]): 8.7 % ID/g
- Drug uptake (Liver): 9 % ID/g
- Drug uptake (Blood [16]): 0.72 % ID/g
- Drug uptake (Mus musculus [17]): 10.21 % ID/g
- Drug uptake (Heart [18]): 0.75 % ID/g
- Drug uptake (Kidney [19]): 7.82 % ID/g
- Drug uptake (Stomach [20]): 1.68 %ID
- Drug uptake (Stomach [21]): 1.78 %ID
- Drug uptake (Brain [22]): 5.03 % ID/g
- Drug uptake (Mus musculus [23]): 7.45 % ID/g
- Drug uptake (Lung [24]): 6.29 % ID/g
- logD [25]: 2.98
- Drug uptake (Kidney [26]): 12.72 % ID/g

From ChEMBL document CHEMBL1772977, “Synthesis and biological evaluation of novel 4-benzylpiperazine ligands for sigma-1 receptor imaging” (Bioorg Med Chem, 2011)
